Laboratory results from ChEMBL document CHEMBL4052644, “Synthesis of novel benzylidene analogues of betulinic acid as potent cytotoxic agents” (Eur J Med Chem, 2017).

Columns and labels:
[1] = system: PC-3; assay: Growth inhibition of human PC3 cells at 10 uM after 48 hrs by SRB assay relative to control; format: functional; details: PC-3, 48 h, read-out: GI
Procedure, shortened: (§1)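 Primary SRB screen of every compound at a single concentration of 10 µM. Growth inhibition is expressed relative to control.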

[2] = system: PC-3; assay: Cytotoxicity against human PC3 cells assessed as reduction in cell viability after 48 hrs by SRB assay; format: functional, cell-based; details: PC-3, 48 h
Procedure, shortened: (§2)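 SRB assay. Compounds active at 10 µM in the primary screen were retested at 1, 2.5 and 5 µM, and IC50 was calculated from these concentrations. The normal breast epithelial line fR2 was tested alongside the cancer lines.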

[3] = system: MCF7; assay: Growth inhibition of human MCF7 cells at 10 uM after 48 hrs by SRB assay relative to control; format: functional; details: MCF7, 48 h, read-out: GI; procedure, shortened: as §1
[4] = system: A549; assay: Growth inhibition of human A549 cells at 10 uM after 48 hrs by SRB assay relative to control; format: functional; details: A549, 48 h, read-out: GI; procedure, shortened: as §1
[5] = system: MCF7; assay: Cytotoxicity against human MCF7 cells assessed as reduction in cell viability after 48 hrs by SRB assay; format: functional, cell-based; details: MCF7, 48 h; procedure, shortened: as §2
[6] = system: MIA PaCa-2; assay: Growth inhibition of human MIAPaCa2 at 10 uM after 48 hrs by SRB assay relative to control; format: functional; details: MIA PaCa-2, 48 h, read-out: GI; procedure, shortened: as §1
[7] = Selectivity index, ratio of IC50 for human FR2 cells to IC50 for human MCF7 cells; format: functional
Procedure, shortened: (§3)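 Selectivity index is the IC50 in normal breast epithelial fR2 cells divided by the IC50 in each cancer line. All IC50 values come from the SRB assay.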

[8] = system: HCT-116; assay: Growth inhibition of human HCT116 cells at 10 uM after 48 hrs by SRB assay relative to control; format: functional; details: HCT-116, 48 h, read-out: GI; procedure, shortened: as §1
[9] = Cytotoxicity against human FR2 cells assessed as reduction in cell viability after 48 hrs by SRB assay; format: cell-based; details: FR2, 48 h; procedure, shortened: as §2
[10] = system: A549; assay: Cytotoxicity against human A549 cells assessed as reduction in cell viability after 48 hrs by SRB assay; format: functional, cell-based; details: A549, 48 h; procedure, shortened: as §2
[11] = system: HCT-116; assay: Cytotoxicity against human HCT116 cells assessed as reduction in cell viability after 48 hrs by SRB assay; format: functional, cell-based; details: HCT-116, 48 h; procedure, shortened: as §2
[12] = system: MIA PaCa-2; assay: Cytotoxicity against human MIAPaCa2 cells assessed as reduction in cell viability after 48 hrs by SRB assay; format: functional, cell-based; details: MIA PaCa-2, 48 h; procedure, shortened: as §2
[13] = Selectivity index, ratio of IC50 for human FR2 cells to IC50 for human HCT116 cells; format: functional; procedure, shortened: as §3
[14] = Selectivity index, ratio of IC50 for human FR2 cells to IC50 for human A549 cells; format: functional; procedure, shortened: as §3

SMILES | inhibition of growth at 10 µM [1] | IC50 [2] | inhibition of growth at 10 µM [3] | inhibition of growth at 10 µM [4] | IC50 [5] | inhibition of growth at 10 µM [6] | Ratio IC50 [7] | inhibition of growth at 10 µM [8] | IC50 [9] | IC50 [10] | IC50 [11] | IC50 [12] | Ratio IC50 [13] | Ratio IC50 [14]
C=C(C)[C@@H]1CC[C@]2(C(=O)O)CC[C@]3(C)[C@H](CC[C@@H]4[C@@]5(C)C/C(=C\c6ccsc6)[C@H](O)C(C)(C)[C@@H]5CC[C@]43C)[C@@H]12 | 35% | > 10 µM | 79% | 72% | 1.71 µM | 70% | 6.461 | 62% | 11.1 µM | > 10 µM | > 10 µM | > 10 µM |  | 
C=C(C)[C@@H]1CC[C@]2(C(=O)O)CC[C@]3(C)[C@H](CC[C@@H]4[C@@]5(C)C/C(=C\c6c(Cl)cccc6Cl)[C@H](O)C(C)(C)[C@@H]5CC[C@]43C)[C@@H]12 | 38% | > 10 µM | 56% | 40% | > 10 µM | 38% |  | 40% | 13.3 µM | > 10 µM | > 10 µM | > 10 µM |  | 
C=C(C)[C@@H]1CC[C@]2(C(=O)O)CC[C@]3(C)[C@H](CC[C@@H]4[C@@]5(C)C/C(=C\c6ccc(Br)o6)[C@H](O)C(C)(C)[C@@H]5CC[C@]43C)[C@@H]12 | 8% |  | 22% | 0% |  | 34% |  | 25% |  |  |  |  |  | 
C=C(C)[C@@H]1CC[C@]2(C(=O)O)CC[C@]3(C)[C@H](CC[C@@H]4[C@@]5(C)C/C(=C\c6c(Cl)cccc6Cl)C(=O)C(C)(C)[C@@H]5CC[C@]43C)[C@@H]12 | 25% | > 10 µM | 54% | 62% | 9.07 µM | 15% |  | 33% | 18.2 µM | 7.7 µM | > 10 µM | > 10 µM | <2.003 | 2.359
C=C(C)[C@@H]1CC[C@]2(C(=O)O)CC[C@]3(C)[C@H](CC[C@@H]4[C@@]5(C)CCC(=O)C(C)(C)[C@@H]5CC[C@]43C)[C@@H]12 [BETUNOLIC ACID] | 43% | > 10 µM | 43% | 62% | > 10 µM | 36% |  | 49% | 16.2 µM | 5.7 µM | > 10 µM | > 10 µM |  | 2.838
C=C(C)[C@@H]1CC[C@]2(C(=O)O)CC[C@]3(C)[C@H](CC[C@@H]4[C@@]5(C)C/C(=C\c6cccnc6)[C@H](O)C(C)(C)[C@@H]5CC[C@]43C)[C@@H]12 | 26% | > 10 µM | 72% | 71% | 3.9 µM | 63% | 3.18 | 65% | 12.4 µM | 3.4 µM | 5.04 µM | 5.8 µM | 2.46 | 3.65
C=C(C)[C@@H]1CC[C@]2(C(=O)O)CC[C@]3(C)[C@H](CC[C@@H]4[C@@]5(C)C/C(=C/C=C/c6ccccc6)[C@H](O)C(C)(C)[C@@H]5CC[C@]43C)[C@@H]12 | 30% |  | 49% | 26% |  | 49% |  | 40% |  |  |  |  |  | 
C=C(C)[C@@H]1CC[C@]2(C(=O)O)CC[C@]3(C)[C@H](CC[C@@H]4[C@@]5(C)C/C(=C\c6ccc(F)c(Br)c6)[C@H](O)C(C)(C)[C@@H]5CC[C@]43C)[C@@H]12 | 31% | > 10 µM | 72% | 65% | 6.4 µM | 40% | 4.021 | 57% | 25.7 µM | 4.9 µM | 8.4 µM | > 10 µM | 3.064 | 5.253
